ChEMBL document CHEMBL5674884, “Ezh2 inhibition in Kras-driven lung cancer amplifies inflammation and associated vulnerabilities” (J Exp Med, 2018)
Values belong to the compound of their own block, whether it stands above or below them. Calls of active or inactive are those of the source. The rule behind the calls is not given here.

How the values were obtained:
NSCLC [1] = experiment: Antitumor activity in KrasG12D/+ harbouring mouse NSCLC cells xenografted in BALB/c nude mouse assessed as reduced tumor progression; type: functional; details: dose 50.0 mg/kg, route iv
A549 [2] = experiment: Reversal of GSK126 dependent antiinflammatory activity in human A549 cells assessed as decrease in IL-6 level by qRT-PCR analysis; type: functional, cell-based
A549 [3] = experiment: Reversal of GSK126 dependent antiinflammatory activity in human A549 cells assessed as decrease in Ccl2 level by qRT-PCR analysis; type: functional, cell-based
A549 [4] = experiment: Reversal of GSK126 dependent antiinflammatory activity in human A549 cells assessed as decrease in Il1ra level by qRT-PCR analysis; type: functional, cell-based
A549 [5] = experiment: Reversal of GSK126 dependent antiinflammatory activity in human A549 cells assessed as decrease in Irak1 level by qRT-PCR analysis; type: functional, cell-based
[6] = target: Histone-lysine N-methyltransferase EZH2 (Mus musculus) (UniProt Q61188); experiment: Inhibition of Ezh2 in mouse NSCLC cells at 100 nM in presence of […] by immunoblot analysis; type: cell-based
Sequence of Histone-lysine N-methyltransferase EZH2 (Mus musculus) (Q61188 whole entry): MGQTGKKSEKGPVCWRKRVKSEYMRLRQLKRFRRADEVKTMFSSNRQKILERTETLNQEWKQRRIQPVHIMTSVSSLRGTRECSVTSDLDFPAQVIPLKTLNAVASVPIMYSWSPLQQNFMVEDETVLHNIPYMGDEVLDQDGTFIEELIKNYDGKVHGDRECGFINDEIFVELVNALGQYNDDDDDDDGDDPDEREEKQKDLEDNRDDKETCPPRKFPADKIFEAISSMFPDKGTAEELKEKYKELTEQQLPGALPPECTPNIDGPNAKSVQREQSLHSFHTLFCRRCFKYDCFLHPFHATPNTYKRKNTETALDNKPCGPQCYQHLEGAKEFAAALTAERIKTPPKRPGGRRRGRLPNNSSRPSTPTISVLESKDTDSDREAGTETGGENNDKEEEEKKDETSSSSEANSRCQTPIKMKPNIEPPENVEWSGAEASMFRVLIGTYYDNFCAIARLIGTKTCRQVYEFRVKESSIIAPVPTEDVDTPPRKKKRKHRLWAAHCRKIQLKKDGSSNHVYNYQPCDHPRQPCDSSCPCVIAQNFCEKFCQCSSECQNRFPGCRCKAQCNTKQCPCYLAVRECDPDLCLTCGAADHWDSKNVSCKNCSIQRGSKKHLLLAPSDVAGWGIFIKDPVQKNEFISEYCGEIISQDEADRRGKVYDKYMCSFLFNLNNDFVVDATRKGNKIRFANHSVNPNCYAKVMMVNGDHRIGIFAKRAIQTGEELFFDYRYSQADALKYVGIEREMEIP

[7] = target: Histone-lysine N-methyltransferase EZH2 (Mus musculus) (UniProt Q61188); experiment: Inhibition of Ezh2 in mouse NSCLC cells expressing Kras G12D/+ assessed down-regulation of H3K27me3 level at 100 nM for 120 hrs by Immunoblot analysis; type: cell-based
NSCLC [8] = experiment: Antiproliferative activity in mouse NSCLC cell expressing Kras G12D/+ assessed reduction in cell viability at 100 nM; type: functional, cell-based
How it was run: (§1)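 Kras G12D/+;Trp53-/- cells treated with 100 nM GSK343 or GSK669 for 5 d, with or without dox, then replated at 250 or 500 cells per well for colony formation under continued treatment. Cell numbers taken relative to controls; colony size quantified automatically. Three independent experiments.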

[9] = target: Histone-lysine N-methyltransferase EZH2 (Mus musculus) (UniProt Q61188); experiment: Inhibition of Ezh2 in mouse NSCLC cells infected with dox-inducible EZH2 shRNA assessed vinculin expression at 100 nM in presence of […] by immunoblot analysis; type: cell-based
NSCLC [10] = experiment: Inhibition of colony formation in mouse NSCLC cell expressing Kras G12D/+ at 100 nM; type: functional, cell-based; how it was run: as §1
NSCLC [11] = experiment: Induction of cell cycle arrest in mouse NSCLC cell infected with dox-inducible EZH2 shRNA assessed as accumulation of cells at G0/G1 phase at 100 nM in presence of […] by FACS analysis; type: functional, cell-based
How it was run: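 Kras G12D/+;Trp53-/- cells carrying dox-inducible EZH2 shRNA treated with or without dox and 100 nM GSK343 for 3 d. Cells then pulsed 45 min with 10 uM BrdU and stained with anti-BrdU-FITC and propidium iodide (5 ug/ml) with RNaseA, then analyzed by FACS. Three independent experiments; Student's t test.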

SMILES: CC(C)C[C@H](NC(=O)[C@H](Cc1ccccc1)NC(=O)c1cnccn1)B(O)O
Activity (NSCLC [1]): inactive

SMILES: CN1CC[C@H](c2c(O)cc(O)c3c(=O)cc(-c4ccccc4Cl)oc23)[C@H](O)C1
Activity (A549 [2]): Active
Activity (A549 [3]): Active
Activity (A549 [4]): Active
Activity (A549 [5]): Active

inhibition [6]: Active
inhibition [7]: Active
inhibition [9]: Active
SMILES: CCCc1cc(C)[nH]c(=O)c1CNC(=O)c1cc(-c2ccnc(N3CCN(C)CC3)c2)cc2c1cnn2C(C)C
Activity (NSCLC [8]): Active
inhibition (NSCLC [10]): Active
Activity (NSCLC [11]): Active
